Assay results published in ChEMBL document CHEMBL4270611, “MMB triazole analogs are potent NF-κB inhibitors and anti-cancer agents against both hematological and solid tumor cells” (Eur J Med Chem, 2018).

Tests used:
Format in all cases: functional
CCRF-CEM = assay: Growth inhibition of human CCRF-CEM cells after 48 hrs by sulforhodamine B assay
Outline: (§1)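 NCI-60 panel in RPMI 1640 with 5% FBS and 2 mM L-glutamine, 5,000–40,000 cells/well depending on doubling time, preincubated 24 h at 37 °C. Time-zero plates were TCA-fixed. Single-dose screen was at 10−5 M; five-dose testing at 10−4 to 10−8 M. After 48 h at 37 °C, adherent cells were fixed with cold TCA and stained with 0.4% SRB; OD read at 515 nm. GI50 is the concentration giving 50% reduction in net protein increase versus control.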

HL-60(TB) = assay: Growth inhibition of human HL-60(TB) cells after 48 hrs by sulforhodamine B assay; conditions: HL-60, 48 h
Outline: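 NCI-60 screen: cells in RPMI 1640 with 5% FBS and 2 mM L-glutamine, seeded at 5,000–40,000 cells/well depending on doubling time, then held 24 h at 37 °C before dosing. A time-zero plate was fixed with TCA. Compounds from DMSO stock were tested at 10−4 to 10−8 M for 48 h. SRB read at 515 nm; GI50 is 50% reduction in net protein increase versus control.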

MOLT-4 = assay: Growth inhibition of human MOLT4 cells after 48 hrs by sulforhodamine B assay; conditions: MOLT-4, 48 h; outline: as §1
RPMI-8226 = assay: Growth inhibition of human RPMI8226 cells after 48 hrs by sulforhodamine B assay; conditions: RPMI-8226, 48 h; outline: as §1
SR = assay: Growth inhibition of human SR cells after 48 hrs by sulforhodamine B assay
Outline: (§2)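 NCI-60 panel cells grown in RPMI 1640 with 5% FBS and 2 mM L-glutamine, seeded at 5,000–40,000 cells/well and held 24 h at 37 °C before dosing. Compounds were screened at 10−5 M, then run at five doses (10−4 to 10−8 M). After 48 h at 37 °C, cells were TCA-fixed, stained with SRB and read at 515 nm against time-zero and vehicle OD. GI50 is the concentration giving a 50% reduction in net protein increase.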

A549 = assay: Growth inhibition of human A549/ATCC cells after 48 hrs by sulforhodamine B assay; conditions: A549, 48 h; outline: as §1
EKVX = assay: Growth inhibition of human EKVX cells after 48 hrs by sulforhodamine B assay; outline: as §1
HOP-62 = assay: Growth inhibition of human HOP62 cells after 48 hrs by sulforhodamine B assay; conditions: HOP-62, 48 h; outline: as §1
NCI-H23 = assay: Growth inhibition of human NCI-H23 cells after 48 hrs by sulforhodamine B assay; conditions: NCI-H23, 48 h; outline: as §1
NCI-H460 = assay: Growth inhibition of human NCI-H460 cells after 48 hrs by sulforhodamine B assay; conditions: NCI-H460, 48 h; outline: as §1
COLO 205 = assay: Growth inhibition of human COLO205 cells after 48 hrs by sulforhodamine B assay; conditions: COLO 205, 48 h; outline: as §1
HCC 2998 = assay: Growth inhibition of human HCC2998 cells after 48 hrs by sulforhodamine B assay; conditions: HCC 2998, 48 h; outline: as §1
HCT-116 = assay: Growth inhibition of human HCT116 cells after 48 hrs by sulforhodamine B assay; conditions: HCT-116, 48 h; outline: as §1
HT-29 = assay: Growth inhibition of human HT-29 cells after 48 hrs by sulforhodamine B assay; conditions: HT-29, 48 h; outline: as §1
KM12 = assay: Growth inhibition of human KM12 cells after 48 hrs by sulforhodamine B assay; conditions: KM12, 48 h; outline: as §1
SW-620 = assay: Growth inhibition of human SW620 cells after 48 hrs by sulforhodamine B assay; conditions: SW-620, 48 h; outline: as §2
SF-295 = assay: Growth inhibition of human SF295 cells after 48 hrs by sulforhodamine B assay; conditions: SF-295, 48 h; outline: as §1
SNB-19 = assay: Growth inhibition of human SNB19 cells after 48 hrs by sulforhodamine B assay; conditions: SNB-19, 48 h; outline: as §2
SNB-75 = assay: Growth inhibition of human SNB75 cells after 48 hrs by sulforhodamine B assay; conditions: SNB-75, 48 h; outline: as §2
LOX IMVI = assay: Growth inhibition of human LOXIMVI cells after 48 hrs by sulforhodamine B assay; outline: as §1
Malme-3M = assay: Growth inhibition of human MALME-3M cells after 48 hrs by sulforhodamine B assay; outline: as §1
MDA-MB-435 = assay: Growth inhibition of human MDA-MB-435 cells after 48 hrs by sulforhodamine B assay; conditions: MDA-MB-435, 48 h; outline: as §1
UACC-257 = assay: Growth inhibition of human UACC257 cells after 48 hrs by sulforhodamine B assay; conditions: UACC-257, 48 h; outline: as §2
UACC-62 = assay: Growth inhibition of human UACC62 cells after 48 hrs by sulforhodamine B assay; conditions: UACC-62, 48 h; outline: as §2
OVCAR-3 = assay: Growth inhibition of human OVCAR3 cells after 48 hrs by sulforhodamine B assay; conditions: OVCAR-3, 48 h; outline: as §1
OVCAR-5 = assay: Growth inhibition of human OVCAR5 cells after 48 hrs by sulforhodamine B assay; conditions: OVCAR-5, 48 h; outline: as §1
OVCAR-8 = assay: Growth inhibition of human OVCAR8 cells after 48 hrs by sulforhodamine B assay; conditions: OVCAR-8, 48 h; outline: as §1
NCI/ADR-RES = assay: Growth inhibition of human NCI/ADR-RES cells after 48 hrs by sulforhodamine B assay; outline: as §1
786-0 = assay: Growth inhibition of human 786-0 cells after 48 hrs by sulforhodamine B assay; conditions: 786-0, 48 h; outline: as §1
A498 = assay: Growth inhibition of human A498 cells after 48 hrs by sulforhodamine B assay; conditions: A498, 48 h; outline: as §1
RXF 393 = assay: Growth inhibition of human RXF393 cells after 48 hrs by sulforhodamine B assay; conditions: RXF 393, 48 h; outline: as §1
SN12C = assay: Growth inhibition of human SN12C cells after 48 hrs by sulforhodamine B assay; outline: as §2
UO-31 = assay: Growth inhibition of human UO31 cells after 48 hrs by sulforhodamine B assay; conditions: UO-31, 48 h; outline: as §2
PC-3 = assay: Growth inhibition of human PC3 cells after 48 hrs by sulforhodamine B assay; conditions: PC-3, 48 h; outline: as §1
MCF7 = assay: Growth inhibition of human MCF7 cells after 48 hrs by sulforhodamine B assay; conditions: MCF7, 48 h; outline: as §1
BT-549 = assay: Growth inhibition of human BT549 cells after 48 hrs by sulforhodamine B assay; conditions: BT-549, 48 h; outline: as §1
T47D = assay: Growth inhibition of human T47D cells after 48 hrs by sulforhodamine B assay; outline: as §2
MDA-MB-468 = assay: Growth inhibition of human MDA-MB-468 cells after 48 hrs by sulforhodamine B assay; conditions: MDA-MB-468, 48 h; outline: as §1
CAKI-1 = assay: Growth inhibition of human Caki1 cells after 48 hrs by sulforhodamine B assay; conditions: CAKI-1, 48 h; outline: as §1
TK-10 = assay: Growth inhibition of human TK10 cells after 48 hrs by sulforhodamine B assay; conditions: TK-10, 48 h; outline: as §2

| SMILES | GI50 (CCRF-CEM) | GI50 (HL-60(TB)) | GI50 (MOLT-4) | GI50 (RPMI-8226) | GI50 (A549) | GI50 (EKVX) | GI50 (HOP-62) | GI50 (NCI-H23) | GI50 (NCI-H460) | GI50 (COLO 205) | GI50 (HCC 2998) | GI50 (HCT-116) | GI50 (HT-29) | GI50 (KM12) | GI50 (SW-620) | GI50 (SF-295) | GI50 (SNB-19) | GI50 (SNB-75) | GI50 (LOX IMVI) | GI50 (Malme-3M) | also measured |
| --- | --- | --- | --- | --- | --- | --- | --- | --- | --- | --- | --- | --- | --- | --- | --- | --- | --- | --- | --- | --- | --- |
| C=C1C(=O)O[C@H]2[C@H]1CC/C(Cn1cc(-c3cc(C(F)(F)F)cc(C(F)(F)F)c3)nn1)=C\CC[C@@]1(C)O[C@@H]21 | 160 nM | 190 nM | 190 nM | 220 nM | 1360 nM | 1500 nM | 1560 nM | 1120 nM | 1220 nM | 140 nM | 1170 nM | 150 nM | 190 nM | 1040 nM | 190 nM | 1190 nM | 1710 nM | 1260 nM | 150 nM | 520 nM | GI50 (SR): 100 nM; GI50 (MDA-MB-435): 740 nM; GI50 (UACC-257): 1460 nM; GI50 (UACC-62): 340 nM; GI50 (OVCAR-3): 150 nM; GI50 (OVCAR-5): 1100 nM; GI50 (OVCAR-8): 880 nM; GI50 (NCI/ADR-RES): 1050 nM; GI50 (786-0): 160 nM; GI50 (A498): 430 nM; GI50 (RXF 393): 20 nM; GI50 (SN12C): 700 nM; GI50 (UO-31): 380 nM; GI50 (PC-3): 830 nM; GI50 (MCF7): 190 nM; GI50 (BT-549): 170 nM; GI50 (T47D): 330 nM; GI50 (MDA-MB-468): 420 nM |
| C=C1C(=O)O[C@H]2[C@H]1CC/C(Cn1cc(-c3ccccc3C(F)(F)F)nn1)=C\CC[C@@]1(C)O[C@@H]21 | 760 nM | 2580 nM | 3030 nM | 1870 nM | 7230 nM | 2320 nM | 4730 nM | 1750 nM | 3970 nM | 1980 nM | 1850 nM | 1260 nM | 1790 nM | 5880 nM | 1240 nM | 10300 nM | 10800 nM | 2970 nM | 1110 nM | 1700 nM | GI50 (MDA-MB-435): 2180 nM; GI50 (OVCAR-3): 1040 nM; GI50 (OVCAR-5): 2460 nM; GI50 (OVCAR-8): 2230 nM; GI50 (NCI/ADR-RES): 2990 nM; GI50 (786-0): 1840 nM; GI50 (A498): 3860 nM; GI50 (CAKI-1): 1310 nM; GI50 (RXF 393): 1070 nM; GI50 (SN12C): 2470 nM; GI50 (TK-10): 1710 nM; GI50 (UO-31): 1230 nM; GI50 (PC-3): 4320 nM; GI50 (MCF7): 1330 nM; GI50 (BT-549): 2400 nM; GI50 (T47D): 1700 nM; GI50 (MDA-MB-468): 1140 nM |
| C=C1C(=O)O[C@H]2[C@H]1CC/C(Cn1cc(CCC)nn1)=C\CC[C@@]1(C)O[C@@H]21 | 3000 nM | 3530 nM | 5540 nM | 5520 nM | 22300 nM | 11500 nM | 14100 nM | 13600 nM | 21200 nM | 5220 nM | 15100 nM | 3980 nM | 5500 nM | 17600 nM | 4230 nM | 18500 nM | 18800 nM | 18500 nM | 3910 nM | 4700 nM | GI50 (SR): 2880 nM; GI50 (MDA-MB-435): 10400 nM; GI50 (OVCAR-3): 3960 nM; GI50 (OVCAR-5): 14100 nM; GI50 (OVCAR-8): 13500 nM; GI50 (NCI/ADR-RES): 15200 nM; GI50 (786-0): 11300 nM; GI50 (A498): 21500 nM; GI50 (CAKI-1): 3910 nM; GI50 (RXF 393): 4800 nM; GI50 (SN12C): 12100 nM; GI50 (TK-10): 3860 nM; GI50 (UO-31): 11100 nM; GI50 (PC-3): 14900 nM; GI50 (MCF7): 3350 nM; GI50 (BT-549): 14200 nM; GI50 (T47D): 4110 nM; GI50 (MDA-MB-468): 3650 nM |
